According to ChEMBL document CHEMBL1123289, “Structure-activity relationships of dopaminergic 5-hydroxy-2-aminotetralin derivatives with functionalized N-alkyl substituents” (J Med Chem, 1986):

Experiments:
[1] = Dopamine receptor binding affinity by displacing the radioligand [3H]spiroperidol from dopamine receptor.; set-up: species or system Bos taurus
Method in brief: (§1)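 Radioligand displacement was run on membrane fractions from calf caudate nucleus, with [3H]DA or [3H]spiroperidol as the labelled ligand.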

[2] = target: T1, Dopamine receptor (Rattus norvegicus) (UniProt P25115+P19020+P30729+P18901+P61169); test: Evaluation for contralateral turning in 6-hydroxy-dopamine-lesioned rats administered intraperitoneally at the dose 1 mg/kg total turnings; type: functional, organism-based; set-up: dose 1 mg/kg
Method in brief: (§2)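 Rats carrying a unilateral lesion of the nigrostriatal pathway were scored for induced turning toward the side contralateral to the lesion, using an Ungerstedt-type rotation procedure.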

[3] = Dopamine receptor binding affinity by displacing the radioligand [3H]-dopamine from dopamine receptor.; set-up: species or system Bos taurus; method in brief: as §1
[4] = target: T1, Dopamine receptor (Rattus norvegicus); test: Evaluation for contralateral turning in 6-hydroxy-dopamine-lesioned rats administered intraperitoneally at the dose 1 mg/kg duration; type: functional, organism-based; set-up: dose 1 mg/kg; method in brief: as §2
[5] = target: T1, Dopamine receptor (Rattus norvegicus); test: Evaluation for contralateral turning in 6-hydroxy-dopamine-lesioned rats administered intraperitoneally at the dose 1 mg/kg Maximum intensity (turnings/min); type: functional, organism-based; set-up: dose 1 mg/kg; method in brief: as §2
Rattus norvegicus = test: Compound was evaluated for the contralateral turning in 6-hydroxy-dopamine-lesioned rats administered intraperitoneally at the dose 1 mg/kg; type: functional; conditions: route intraperitoneal; method in brief: as §2

CN(CCCC#N)C1CCc2c(O)cccc2C1 (stereo not drawn)
IC50 [1]: 3500 nM
Total turnings [2]: < 150
IC50 [3]: 500 nM

CCCN(CCCC#N)C1CCc2c(O)cccc2C1 (stereo in doubt; (-)-3) [listing 1 of 2 here]
IC50 [1]: 370 nM
IC50 [3]: 37 nM

C=CCCCN(CCC)C1CCc2c(O)cccc2C1 (stereo not drawn)
IC50 [1]: 400 nM
Duration [4]: 7 h
Total turnings [2]: 1740
IC50 [3]: 48 nM
Max intensity [5]: 7.7 turns min-1

CCCN(CCCSC)C1CCc2c(O)cccc2C1 (single isomer, unassigned; (-)) [listing 1 of 2 here]
IC50 [1]: 230 nM
IC50 [3]: 38 nM

CCCN(CCCC#N)C1CCc2c(O)cccc2C1 (stereo in doubt; 3) [listing 1 of 2 here]
Duration [4]: 3 h
Total turnings [2]: 1170
Max intensity [5]: 10.3 turns min-1

CCCN(CCCS(C)(=O)=O)C1CCc2c(O)cccc2C1 (stereo not drawn)
IC50 [1]: 1860 nM
Duration (Rattus norvegicus): 1 h
Max intensity (Rattus norvegicus): 5.7 turns min-1
Total turnings (Rattus norvegicus): 531
IC50 [3]: 110 nM

CCCN(CCCO)C1CCc2c(O)cccc2C1 (stereo not drawn)
IC50 [1]: 1450 nM
Duration [4]: 3 h
Total turnings [2]: 721
IC50 [3]: 185 nM
Max intensity [5]: 10.2 turns min-1

CCCN(CCCC(=O)OC)C1CCc2c(O)cccc2C1 (stereo not drawn)
IC50 [1]: 910 nM
Total turnings (Rattus norvegicus): <150
IC50 [3]: 140 nM

CCCN(CCCN)C1CCc2c(O)cccc2C1 (stereo not drawn)
IC50 [1]: 4580 nM
IC50 [3]: 2000 nM

CCCN1C[C@H](CSC)C[C@@H]2c3cccc4[nH]cc(c34)C[C@H]21 [PERGOLIDE]
IC50 [1]: 145 nM
Duration [4]: > 7 h
Total turnings [2]: 1800
IC50 [3]: 18 nM
Max intensity [5]: 9.7 turns min-1

CCCN(CCNS(=O)(=O)N(CC)CC)C1CCc2c(O)cccc2C1 (stereo not drawn)
IC50 [1]: 220 nM
Duration (Rattus norvegicus): 3 h
Max intensity (Rattus norvegicus): 7.8 turns min-1
Total turnings (Rattus norvegicus): 1015
IC50 [3]: 41 nM

CCCN(CCCc1ccccc1)C1CCc2c(O)cccc2C1 (stereo not drawn)
IC50 [1]: 140 nM
Duration [4]: 5 h
Total turnings [2]: 656
IC50 [3]: 48 nM
Max intensity [5]: 6.6 turns min-1

CCCN(CCC)C1CCc2c(O)cccc2C1 (stereo not drawn) [5-OH-DPAT]
IC50 [1]: 1350 nM
Duration [4]: 6 h
Total turnings [2]: 2540
IC50 [3]: 49 nM
Max intensity [5]: 22.7 turns min-1

CCCN(CCCOC)C1CCc2c(O)cccc2C1 (stereo not drawn)
IC50 [1]: 2200 nM
Duration [4]: 2 h
Total turnings [2]: 347
IC50 [3]: 150 nM
Max intensity [5]: 7.4 turns min-1

CCCN(CCCSC)C1CCc2c(O)cccc2C1 (stereo in doubt; 12) [listing 1 of 2 here]
IC50 [1]: 220 nM
IC50 [3]: 43 nM

CCCN(CCCNC(=O)N(CC)CC)C1CCc2c(O)cccc2C1 (stereo not drawn)
IC50 [1]: 1300 nM
IC50 [3]: 220 nM

CCCN(CCCN=[N+]=[N-])C1CCc2c(O)cccc2C1 (stereo not drawn)
IC50 [1]: 530 nM
Duration [4]: 7 h
Total turnings [2]: 1860
IC50 [3]: 58 nM
Max intensity [5]: 6.7 turns min-1

CCN(CCCC#N)C1CCc2c(O)cccc2C1 (stereo not drawn)
IC50 [1]: 920 nM
Total turnings [2]: < 150
IC50 [3]: 68 nM

CN1C[C@@H](CC#N)C[C@@H]2c3cccc4[nH]cc(c34)C[C@H]21 [DELERGOTRILE]
IC50 [1]: 520 nM
Duration [4]: > 7 h
Total turnings [2]: 2610
IC50 [3]: 265 nM
Max intensity [5]: 14.4 turns min-1

CCN(CC)S(=O)(=O)N[C@H]1C[C@@H]2c3cccc4[nH]cc(c34)C[C@H]2N(C)C1 [ETISULERGINE]
IC50 [1]: 25 nM
Duration (Rattus norvegicus): >7 h
Max intensity (Rattus norvegicus): 11.8 turns min-1
Total turnings (Rattus norvegicus): 3688
IC50 [3]: 120 nM

CCCN(CCCNS(=O)(=O)N(C)C)C1CCc2c(O)cccc2C1 (stereo not drawn)
IC50 [1]: 370 nM
Duration (Rattus norvegicus): 4 h
Max intensity (Rattus norvegicus): 7.6 turns min-1
Total turnings (Rattus norvegicus): 857
IC50 [3]: 100 nM

CCCN(CCCCC#N)C1CCc2c(O)cccc2C1 (stereo not drawn)
IC50 [1]: 1500 nM
Duration [4]: 4 h
Total turnings [2]: 1460
IC50 [3]: 91 nM
Max intensity [5]: 10.8 turns min-1

CCCN(CCCNC(=O)OCC)C1CCc2c(O)cccc2C1 (stereo not drawn)
IC50 [1]: 525 nM
Duration (Rattus norvegicus): 5 h
Max intensity (Rattus norvegicus): 10.4 turns min-1
Total turnings (Rattus norvegicus): 1216
IC50 [3]: 77 nM

CCCN(CCCSC)C1CCc2c(O)cccc2C1 (single isomer, unassigned; (-)) [listing 2 of 2 here]
Duration [4]: 7 h
Total turnings [2]: 3590
Max intensity [5]: 15.2 turns min-1

CCCN(CCCNC(C)=O)C1CCc2c(O)cccc2C1 (stereo not drawn)
IC50 [1]: 1800 nM
Duration (Rattus norvegicus): 4 h
Max intensity (Rattus norvegicus): 1.6 turns min-1
Total turnings (Rattus norvegicus): 159
IC50 [3]: 190 nM

CCCN(CCCC(=O)NC)C1CCc2c(O)cccc2C1 (stereo not drawn)
IC50 [1]: 825 nM
Duration (Rattus norvegicus): 6 h
Max intensity (Rattus norvegicus): 6.4 turns min-1
Total turnings (Rattus norvegicus): 413
IC50 [3]: 38 nM

CCCN(CCCC#N)C1CCc2c(O)cccc2C1 (stereo in doubt; (-)-3) [listing 2 of 2 here]
Duration [4]: 6 h
Total turnings [2]: 3260
Max intensity [5]: 12 turns min-1

CCCN(CCCCl)C1CCc2c(O)cccc2C1 (stereo not drawn)
IC50 [1]: 1020 nM
Duration [4]: 7 h
Total turnings [2]: 2660
IC50 [3]: 46 nM
Max intensity [5]: 12.5 turns min-1

CCCN(CCCC#N)C1CCc2c(O)cccc2C1 (stereo in doubt; 3) [listing 2 of 2 here]
IC50 [1]: 790 nM
IC50 [3]: 35 nM

CCCN(CCc1ccccc1)C1CCc2c(O)cccc2C1 (stereo not drawn)
IC50 [1]: 180 nM
Duration [4]: 6 h
Total turnings [2]: 1520
IC50 [3]: 40 nM
Max intensity [5]: 8.7 turns min-1

CCCN(CCCC#N)C1CCc2c(O)cccc2C1 (single isomer, unassigned; (+))
IC50 [1]: 3500 nM
IC50 [3]: 490 nM

CCCN(CCCSC)C1CCc2c(O)cccc2C1 (stereo in doubt; 12) [listing 2 of 2 here]
Duration [4]: 7 h
Total turnings [2]: 1980
Max intensity [5]: 9.8 turns min-1

CCCN(CCC#N)C1CCc2c(O)cccc2C1 (stereo not drawn)
IC50 [1]: 7500 nM
Total turnings [2]: < 150
IC50 [3]: 130 nM
